Measured values: ChEMBL document CHEMBL1151964, “Divergent modes of enzyme inhibition in a homologous structure-activity series” (J Med Chem, 2009)
Calls of active or inactive are those of the source. The rule behind the calls is not given here.

Assays:
Cruzipain [1] = molecular target: T1, Cruzipain (Trypanosoma cruzi, UniProt P25779); assay: Inhibition of Trypanosoma cruzi cruzain preincubated for 5 mins before substrate addition
Outline: (§1)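 Cruzain IC50s were measured from dose-response curves with Triton X-100 in the assay buffer at either 0.01% or 0.001%. At 0.001% Triton, some runs included pre-incubation with BSA.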

[2] = molecular target: Cruzipain (Trypanosoma cruzi) (UniProt P25779); assay: Inhibition of Trypanosoma cruzi cruzain assessed as colloidal aggregates particles formation after 5 mins by flow cytometry
Outline: (§2)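 Particle (aggregate) formation was assessed by flow cytometry, with some samples checked by dynamic light scattering. The value is the lowest concentration tested at which particles were seen.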

Cruzipain [3] = molecular target: T1, Cruzipain; assay: Inhibition of Trypanosoma cruzi cruzain preincubated for 5 mins before substrate addition in presence of 0.01% Triton X-100; outline: as §1
Cruzipain [4] = molecular target: T1, Cruzipain; assay: Inhibition of Trypanosoma cruzi cruzain preincubated for 5 mins before substrate addition in presence of 0.001% Triton X-100; outline: as §1
[5] = molecular target: Cruzipain (Trypanosoma cruzi) (UniProt P25779); assay: Inhibition of Trypanosoma cruzi cruzain assessed as colloidal aggregates particles formation after 5 mins by flow cytometry in presence of 0.001% Triton X-100; outline: as §2
Cruzipain [6] = molecular target: T1, Cruzipain; assay: Inhibition of Trypanosoma cruzi cruzain preincubated for 5 mins before substrate addition in presence of 0.001% Triton X-100 with 1 mg/ml bovine serum albumin
[7] = molecular target: Cruzipain (Trypanosoma cruzi) (UniProt P25779); assay: Inhibition of Trypanosoma cruzi cruzain at 200 uM preincubated for 5 mins before substrate addition
[8] = Inhibition of Beta-lactamase AmpC at 50 uM preincubated for 5 mins before substrate addition
Outline: (§3)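 β-Lactamase AmpC inhibition was tested at the concentration stated, both without and with 0.01% Triton X-100. A compound was called an aggregator when its inhibition was detergent-sensitive.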

[9] = molecular target: Cruzipain (Trypanosoma cruzi) (UniProt P25779); settings: 25 uM
Cruzipain [10] = molecular target: T1, Cruzipain; assay: Competitive inhibition of Trypanosoma cruzi cruzain by Lineweaver-Burke plot analysis
[11] = Inhibition of Beta-lactamase AmpC at 100 uM preincubated for 5 mins before substrate addition
Outline: (§4)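 AmpC β-lactamase inhibition measured without detergent and with 0.01% Triton X-100, at the compound concentrations listed per compound. A compound was classed as an aggregator if its inhibition was detergent-sensitive.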

[12] = Inhibition of Beta-lactamase AmpC preincubated for 5 mins before substrate addition in presence of 0.01% Triton X-100; outline: as §4
[13] = molecular target: Cruzipain (Trypanosoma cruzi) (UniProt P25779); assay: Inhibition of Trypanosoma cruzi cruzain assessed as colloidal aggregates particles formation at 3.1 uM after 5 mins by dynamic light scattering assay
[14] = Inhibition of Beta-lactamase AmpC at 13 uM preincubated for 5 mins before substrate addition; outline: as §3
[15] = molecular target: Cruzipain (Trypanosoma cruzi) (UniProt P25779); settings: 5 uM
[16] = molecular target: Cruzipain (Trypanosoma cruzi) (UniProt P25779); settings: 50 uM

Chain of Cruzipain (Trypanosoma cruzi) (P25779 123-467 limits assumed): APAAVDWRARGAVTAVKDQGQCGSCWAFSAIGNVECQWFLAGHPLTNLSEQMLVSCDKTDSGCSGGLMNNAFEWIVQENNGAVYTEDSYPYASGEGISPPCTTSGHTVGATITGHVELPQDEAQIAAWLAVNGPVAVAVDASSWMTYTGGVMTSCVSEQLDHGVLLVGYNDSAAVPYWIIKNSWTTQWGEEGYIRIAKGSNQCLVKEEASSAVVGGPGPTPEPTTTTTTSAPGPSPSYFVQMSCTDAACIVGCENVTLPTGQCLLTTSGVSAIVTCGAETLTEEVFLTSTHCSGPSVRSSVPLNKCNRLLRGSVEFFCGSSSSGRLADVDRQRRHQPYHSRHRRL
T1 sequence (P25779 whole entry): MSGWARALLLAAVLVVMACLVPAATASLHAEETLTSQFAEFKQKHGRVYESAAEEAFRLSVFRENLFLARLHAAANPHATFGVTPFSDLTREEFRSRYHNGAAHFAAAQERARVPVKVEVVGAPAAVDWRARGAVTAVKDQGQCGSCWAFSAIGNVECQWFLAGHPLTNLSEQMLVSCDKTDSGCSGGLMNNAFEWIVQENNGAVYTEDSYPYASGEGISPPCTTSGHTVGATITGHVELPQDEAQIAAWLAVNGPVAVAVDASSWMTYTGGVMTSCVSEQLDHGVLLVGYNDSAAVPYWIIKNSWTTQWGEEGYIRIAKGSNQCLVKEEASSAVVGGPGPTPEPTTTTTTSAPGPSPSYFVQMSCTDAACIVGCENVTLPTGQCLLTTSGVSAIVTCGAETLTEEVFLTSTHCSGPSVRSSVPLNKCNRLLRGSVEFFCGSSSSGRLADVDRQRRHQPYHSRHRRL

## Nc1ccccc1-c1nnc(C(=O)Nc2ccc3[nH]ncc3c2)o1
Cruzipain [1]
  IC50: 41 µM

## CCN1CCC[C@H]1CNC(=O)c1nnc(-c2ccccc2N)o1
[2]
  Activity: > 200 µM
Cruzipain [1]
  IC50: > 100 µM
Cruzipain [3]
  IC50: > 100 µM
Cruzipain [4]
  IC50: > 100 µM
[5]
  Activity: inactive

## Nc1ccccc1-c1nnc(C(=O)N[C@@H]2c3ccccc3C[C@@H]2O)o1
Cruzipain [1]
  IC50: 32 µM

## Nc1ccccc1-c1nnc(C(=O)NCc2ccccc2OC2CCOCC2)o1
Cruzipain [1]
  IC50: 42 µM

## Cc1nn(-c2ccccc2)nc1CNC(=O)c1nnc(-c2ccccc2N)o1
Cruzipain [1]
  IC50: 7 µM

## Nc1ccccc1-c1nnc(C(=O)Nc2cc(-c3cccs3)n[nH]2)o1
Cruzipain [1]
  IC50: 1 µM
Cruzipain [4]
  IC50: 1 µM
Cruzipain [6]
  IC50: 102 µM

## CCC(NC(=O)COC(=O)c1cccnc1N)c1ccc(Br)cc1 (stereo not drawn)
Cruzipain [1]
  IC50: 84 µM
[5]
  Activity: 250 nM
[7]
  inhibition: 65%

## CC1C2CCC(C)(C2)C1NC(=O)c1nnc(-c2ccccc2N)o1 (stereo not drawn)
Cruzipain [1]
  IC50: 36 µM

## Nc1ccccc1-c1nnc(C(=O)Nc2cccc(N3CCCC3)c2)o1
[2]
  Activity: 50 µM
Cruzipain [1]
  IC50: 7 µM
Cruzipain [4]
  IC50: 7 µM
Cruzipain [6]
  IC50: 99 µM
[8]
  inhibition: Active

## Nc1ccccc1-c1nnc(C(=O)NCc2ccc(Oc3ccccc3)cc2)o1
Cruzipain [1]
  IC50: 6 µM
Cruzipain [3]
  IC50: 6 µM

## Cc1cc2cc(NC(=O)c3nnc(-c4ccccc4N)o3)ccc2[nH]1
Cruzipain [1]
  IC50: 6 µM
Cruzipain [3]
  IC50: > 100 µM
Cruzipain [4]
  IC50: 6 µM

## Nc1ccccc1-c1nnc(C(=O)NCc2cccc(N3CCOCC3)c2)o1
Cruzipain [1]
  IC50: 33 µM

## Nc1ccccc1-c1nnc(C(=O)NCc2cccc(-n3cccn3)c2)o1
Cruzipain [1]
  IC50: 17 µM

## Nc1ccccc1-c1nnc(C(=O)NCc2nc3ccccc3[nH]2)o1
Cruzipain [1]
  IC50: 17 µM

## Cc1ccc(CNC(=O)c2nnc(-c3ccccc3N)o2)o1
Cruzipain [1]
  IC50: 14 µM

## Nc1ccccc1-c1nnc(C(=O)NC2Cc3ccccc3C2)o1
Cruzipain [1]
  IC50: 11 µM
Cruzipain [3]
  IC50: 11 µM

## Nc1ncccc1C(=O)OCC(=O)Nc1cc(Cl)ccc1Cl
[9]
  inhibition: Active
Cruzipain [10]
  Ki: 32 µM
[11]
  inhibition: Active
[12]
  inhibition: inactive
Cruzipain [1]
  IC50: 77 µM
Cruzipain [4]
  IC50: 27 µM
Cruzipain [6]
  IC50: 116 µM
[5]
  Activity: 250 nM
[7]
  inhibition: 79%

## O=C(COC(=O)c1ccccn1)Nc1cc(Cl)ccc1Cl
Cruzipain [3]
  IC50: > 200 µM
[7]
  inhibition: 16%

## Nc1ncccc1C(=O)OCC(=O)Nc1ccccc1OC(F)F
Cruzipain [3]
  IC50: 126 µM
[7]
  inhibition: 58%

## Nc1ccccc1-c1nnc(C(=O)NCc2cccc3nsnc23)o1
Cruzipain [1]
  IC50: 6 µM

## Nc1ccccc1-c1nnc(C(=O)NCc2ccc(Cn3cccn3)cc2)o1
Cruzipain [1]
  IC50: 8 µM

## Nc1ccccc1-c1nnc(C(=O)NCc2ccnc(N3CCOCC3)c2)o1
Cruzipain [1]
  IC50: 83 µM
Cruzipain [3]
  IC50: 83 µM

## Nc1ccccc1C(=O)NCC(=O)NC1CCCCC1
[7]
  inhibition: 15%

## Nc1ccccc1-c1nnc(C(=O)Nc2nnc(-c3ccc(Cl)cc3)s2)o1
Cruzipain [1]
  IC50: 4 µM
Cruzipain [3]
  IC50: 4 µM

## Nc1ccccc1-c1nnc(C(=O)NC2CCc3ccccc32)o1 (stereo not drawn)
Cruzipain [1]
  IC50: 17 µM

## CCN(CC)c1ccc(NC(=O)c2nnc(-c3ccccc3N)o2)cc1
Cruzipain [1]
  IC50: 36 µM

## Nc1ccccc1-c1nnc(C(=O)Nc2ccc3oc4c(c3c2)CCCC4)o1
[2]
  Activity: > 100 µM
Cruzipain [1]
  IC50: 2 µM
Cruzipain [4]
  IC50: 2 µM
[8]
  inhibition: Active

## Nc1ccccc1-c1nnc(C(=O)Nc2ccc(N3CCOCC3)cc2)o1
Cruzipain [1]
  IC50: 62 µM
Cruzipain [3]
  IC50: 62 µM

## CC(NC(=O)c1nnc(-c2ccccc2N)o1)C12CC3CC(CC(C3)C1)C2 (stereo not drawn)
Cruzipain [1]
  IC50: 18 µM
Cruzipain [3]
  IC50: 18 µM

## Nc1ncccc1C(=O)NCC(=O)NC1CCCCC1
[7]
  inhibition: 16%

## COc1ccc(-c2cc(NC(=O)c3nnc(-c4ccccc4N)o3)n[nH]2)cc1
[2]
  Activity: 3.1 µM
[13]
  Activity: Active
Cruzipain [1]
  IC50: 0.2 µM
Cruzipain [4]
  IC50: 0.2 µM
[14]
  inhibition: Active

## Nc1ccccc1-c1nnc(C(=O)NCc2c(Cl)cccc2Cl)o1
Cruzipain [4]
  IC50: 8 µM

## Nc1ccccc1-c1nnc(C(=O)N[C@H]2CCCCNC2=O)o1
Cruzipain [1]
  IC50: > 100 µM

## Cc1ccc(-c2cc(NC(=O)c3nnc(-c4ccccc4N)o3)[nH]n2)cc1
Cruzipain [1]
  IC50: 0.5 µM
Cruzipain [4]
  IC50: 0.5 µM

## COc1ccc(OC)c(CNC(=O)c2nnc(-c3ccccc3N)o2)c1
Cruzipain [1]
  IC50: 8 µM
Cruzipain [4]
  IC50: 8 µM
Cruzipain [6]
  IC50: 45 µM

## Nc1ccccc1-c1nnc(C(=O)NCCN2CCNC2=O)o1
Cruzipain [1]
  IC50: > 100 µM

## Nc1ccccc1-c1nnc(C(=O)NCCCn2ccnc2)o1
Cruzipain [1]
  IC50: > 100 µM

## Nc1ccccc1-c1nnc(C(=O)NCc2c(N)cccc2F)o1
Cruzipain [1]
  IC50: 52 µM

## Nc1ccccc1-c1nnc(C(=O)NCc2ccc3c(c2)OCO3)o1
Cruzipain [1]
  IC50: 6 µM

## Nc1ccccc1C(=O)OCC(=O)Nc1cc(Cl)ccc1Cl
Cruzipain [1]
  IC50: 58 µM

## Nc1ccccc1-c1nnc(C(=O)NCCCN2CCCC2=O)o1
[2]
  Activity: > 200 µM
Cruzipain [1]
  IC50: > 100 µM
Cruzipain [3]
  IC50: > 100 µM
Cruzipain [4]
  IC50: > 100 µM
[5]
  Activity: inactive

## Nc1ccccc1-c1nnc(C(=O)Nc2cc(-c3ccccc3)[nH]n2)o1
Cruzipain [1]
  IC50: 0.8 µM
Cruzipain [4]
  IC50: 0.8 µM

## Cn1nccc1NC(=O)c1nnc(-c2ccccc2N)o1
Cruzipain [1]
  IC50: > 100 µM
Cruzipain [3]
  IC50: > 100 µM

## Nc1ccccc1-c1nnc(C(=O)Nc2cc(-c3cccs3)[nH]n2)o1
[15]
  inhibition: Active
[16]
  inhibition: Active

## Cn1ccc(NC(=O)c2nnc(-c3ccccc3N)o2)n1
[2]
  Activity: 200 µM
Cruzipain [1]
  IC50: > 100 µM
Cruzipain [3]
  IC50: > 100 µM
Cruzipain [4]
  IC50: > 100 µM

## Nc1ccccc1-c1nnc(C(=O)NCCN2CCOCC2)o1
Cruzipain [1]
  IC50: > 100 µM
Cruzipain [3]
  IC50: > 100 µM
Cruzipain [4]
  IC50: > 100 µM

## CC(C)(C)c1cc(NC(=O)c2nnc(-c3ccccc3N)o2)[nH]n1
Cruzipain [1]
  IC50: 2 µM
Cruzipain [4]
  IC50: 2 µM

## Cc1cc(NC(=O)c2nnc(-c3ccccc3N)o2)[nH]n1
Cruzipain [1]
  IC50: 11 µM
Cruzipain [4]
  IC50: 11 µM

## Nc1ccccc1-c1nnc(C(=O)NCc2ccccc2N2CCOCC2)o1
Cruzipain [1]
  IC50: 38 µM

## Nc1ncccc1C(=O)OCC(=O)NC1CCCCCC1
Cruzipain [1]
  IC50: 87 µM
[5]
  Activity: 250 nM
[7]
  inhibition: 68%

## Nc1ccccc1-c1nnc(C(=O)Nc2nc(-c3ccc(Cl)cc3)cs2)o1
Cruzipain [1]
  IC50: 3 µM

## Nc1ncccc1C(=O)OCC(=O)Nc1ccc2c(c1)OCCO2
Cruzipain [3]
  IC50: 182 µM
[7]
  inhibition: 51%

## Cc1cc(NC(=O)c2nnc(-c3ccccc3N)o2)n[nH]1
[2]
  Activity: 50 µM
[8]
  inhibition: inactive

## Nc1ccccc1-c1nnc(C(=O)NCc2csc(-c3cccs3)n2)o1
Cruzipain [1]
  IC50: 2 µM
Cruzipain [3]
  IC50: 2 µM

## Nc1ccccc1-c1nnc(C(=O)NC2CCNCC2)o1
Cruzipain [1]
  IC50: > 100 µM

## Nc1ccccc1-c1nnc(C(=O)NCc2ccnc(N3CCSCC3)c2)o1
Cruzipain [1]
  IC50: 23 µM

## CC(C)(C)c1cc(NC(=O)c2nnc(-c3ccccc3N)o2)n[nH]1
[2]
  Activity: 3.1 µM
[14]
  inhibition: Active

## Nc1ccccc1-c1nnc(C(=O)NCc2ccc(C(F)(F)F)c(F)c2)o1
Cruzipain [1]
  IC50: 10 µM

## COc1cc(CNC(=O)c2nnc(-c3ccccc3N)o2)cc(OC)c1OC
Cruzipain [1]
  IC50: > 100 µM

## NC(=O)c1ccsc1NC(=O)COC(=O)c1cc(Br)ccc1N
Cruzipain [3]
  IC50: 90 µM
[7]
  inhibition: 61%

## Cc1cccc(C(=O)OCC(=O)Nc2cc(Cl)ccc2Cl)c1
Cruzipain [3]
  IC50: > 200 µM
[7]
  inhibition: 5%
